Columns and labels:
HT-29 [1] = test: Induction of apoptosis in human HT-29 cells assessed as late apoptotic cells at 25 uM after 48 hrs by Annexin-V-FITC/propidium iodide staining based flow cytometry (reference value: 4.1%); format: functional
[2] = biological target: Serine/threonine-protein kinase ULK2 (Homo sapiens) (UniProt Q8IYT8); test: Inhibition of human ULK2 (M1 to S301 residues) expressed in mammalian expression system assessed as residual activity at 5 uM by KINOMEscan assay relative to control
[3] = biological target: Tyrosine-protein kinase ABL1 (Homo sapiens, UniProt P00519); test: Inhibition of human phosphorylated ABL1 (S229 to K512 residues) expressed in mammalian expression system assessed as residual activity at 5 uM by KINOMEscan assay relative to control
Ephrin type-A receptor 2 = Ephrin type-A receptor 2 (Homo sapiens, UniProt P29317); test: Inhibition of human EPHA2 (T593 to V891 residues) expressed in bacterial expression system assessed as residual activity at 5 uM by KINOMEscan assay relative to control
[4] = biological target: Glycogen synthase kinase-3 beta (Homo sapiens, UniProt P49841); test: Inhibition of full length human GSK3B (M1 to T433 residues) expressed in mammalian expression system assessed as residual activity at 5 uM by KINOMEscan assay relative to control
[5] = biological target: Serine/threonine-protein kinase B-raf (Homo sapiens, UniProt P15056); test: Inhibition of human BRAF (S429 to E741 residues) expressed in mammalian expression system assessed as residual activity at 5 uM by KINOMEscan assay relative to control
SW-620 [6] = test: Induction of apoptosis in human SW620 cells assessed as late apoptotic cells at 50 uM after 48 hrs by Annexin-V-FITC/propidium iodide staining based flow cytometry (reference value: 1.2%); format: functional
[7] = biological target: Serine/threonine-protein kinase pim-1 (Homo sapiens, UniProt P11309); test: Binding affinity to human PIM1 (A15 to K313 residues) expressed in bacterial expression system by KINOMEscan assay
[8] = biological target: Proto-oncogene tyrosine-protein kinase receptor Ret (Homo sapiens, UniProt P07949); test: Inhibition of human RET (E713 to D1014 residues) expressed in bacterial expression system assessed as residual activity at 5 uM by KINOMEscan assay relative to control
[9] = biological target: Serine/threonine-protein kinase RIO2 (Homo sapiens, UniProt Q9BVS4); test: Binding affinity to human RIOK2 (M1 to D313 residues) expressed in mammalian expression system by KINOMEscan assay
[10] = biological target: Tyrosine-protein kinase receptor UFO (Homo sapiens) (UniProt P30530); test: Inhibition of human AXL (R497 to Y821 residues) expressed in bacterial expression system assessed as residual activity at 5 uM by KINOMEscan assay relative to control
HT-29 [11] = test: Down regulation of cyclin-B1 expression in human HT-29 cells after 48 hrs by Western blot analysis; format: functional, cell-based
How it was run: (§1)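 HT29 or SW620 cells were treated at 0, 25, 50 and 75 μM for 48 h and lysed in RIPA with protease and phosphatase inhibitors. Protein was quantified by BCA. 50 μg lysate was run on 8–15% SDS-PAGE and transferred to PVDF. Blocking was 5% BSA/TBST for 2 h; primary antibodies were applied overnight at 4 °C, then HRP secondary 1 h at room temperature.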

[12] = biological target: Tyrosine-protein kinase JAK2 (Homo sapiens, UniProt O60674); test: Inhibition of human JAK2 JH1 catalytic domain (A829 to G1132 residues) expressed in mammalian expression system assessed as residual activity at 5 uM by KINOMEscan assay relative to control
[13] = biological target: Cyclin-dependent kinase 3 (Homo sapiens, UniProt Q00526); test: Binding affinity to full length human CDK3 (M1 to H305 residues) expressed in bacterial expression system by KINOMEscan assay
[14] = biological target: Epidermal growth factor receptor (Homo sapiens, UniProt P00533); test: Inhibition of partial length human EGFR (R669 to V1011 residues) expressed in bacterial expression system assessed as residual activity at 5 uM by KINOMEscan assay relative to control
HT-29 [15] = test: Induction of apoptosis in human HT-29 cells after 48 hrs by Annexin-V-FITC/propidium iodide staining based flow cytometry; format: functional, cell-based
Insulin receptor = Insulin receptor (Homo sapiens, UniProt P06213); test: Inhibition of human INSR (P997 to E1318 residues) expressed in mammalian expression system assessed as residual activity at 5 uM by KINOMEscan assay relative to control
HT-29 [16] = test: Effect on total AKT expression in human HT-29 cells up to 75 uM after 48 hrs by Western blot analysis; format: ADME, cell-based; details: ht-29, 48 h; how it was run: as §1
[17] = biological target: Rho-associated protein kinase 2 (Homo sapiens, UniProt O75116); test: Binding affinity to human ROCK2 (M1 to T431 residues) expressed in mammalian expression system by KINOMEscan assay
Angiopoietin-1 receptor = Angiopoietin-1 receptor (Homo sapiens, UniProt Q02763); test: Inhibition of human TIE2 (N804 to T1112 residues) expressed in bacterial expression system assessed as residual activity at 5 uM by KINOMEscan assay relative to control
SW-620 [18] = test: Antiproliferative activity against human SW620 cells after 48 hrs by BrdU/DAPI staining based immunofluorescence assay; format: functional, cell-based
How it was run: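 Cells seeded at 20,000 per well after reaching 80% confluence; exposed 48 h to 0, 25, 50, 75 μM, then 10 μM BrdU for 2 h. Paraformaldehyde fixation, 2 M HCl 30 min, 10% goat serum block, anti-BrdU primary overnight at 4 °C, secondary 120 min at room temperature, DAPI 300 nM. Fluorescence microscopy; percent BrdU-positive nuclei, mean ± SD of three independent experiments.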

SW-620 [19] = test: Increase in PTEN expression in human SW620 cells after 48 hrs by Western blot analysis; format: functional, cell-based; how it was run: as §1
[20] = biological target: Tyrosine-protein kinase JAK3 (Homo sapiens, UniProt P52333); test: Binding affinity to human JAK3 JH1 catalytic domain (I781 to S1124 residues) expressed in mammalian expression system by KINOMEscan assay
[21] = biological target: 3-phosphoinositide-dependent protein kinase 1 (Homo sapiens, UniProt O15530); test: Binding affinity to full length human PDPK1 (M1 to Q556 residues) expressed in bacterial expression system by KINOMEscan assay
[22] = biological target: Platelet-derived growth factor receptor beta (Homo sapiens, UniProt P09619); test: Binding affinity to human PDGFRB (V582 to Y1009 residues) expressed in bacterial expression system by KINOMEscan assay
Focal adhesion kinase 1 = Focal adhesion kinase 1 (Homo sapiens, UniProt Q05397); test: Binding affinity to human FAK (D402 to R696 residues) expressed in bacterial expression system by KINOMEscan assay
SW-620 [23] = test: Induction of apoptosis in human SW620 cells assessed as live cells at 75 uM after 48 hrs by Annexin-V-FITC/propidium iodide staining based flow cytometry (reference value: 97.5%); format: functional
[24] = biological target: RAC-beta serine/threonine-protein kinase (Homo sapiens, UniProt P31751); test: Inhibition of human AKT2 expressed in bacterial expression system assessed as residual activity at 5 uM by KINOMEscan assay relative to control

## CC(C)CN(C(=O)c1cccnc1)c1c2ccccc2c(=O)n2c1[nH]c1ccccc12
HT-29 [1]
  Activity: 8%
[2]
  Activity: 87%
[3]
  Activity: 85%
Ephrin type-A receptor 2
  Activity: 100%
[4]
  Activity: 100%
[5]
  Activity: 82%
SW-620 [6]
  Activity: 12.1%
[7]
  Kd: ≥ 5 µM
[8]
  Activity: 100%
[9]
  Kd: ≥ 5 µM
[10]
  Activity: 100%
HT-29 [11]
  Activity: Dose-dependent effect
[12]
  Activity: 88%
[13]
  Kd: ≥ 5 µM
[14]
  Activity: 100%
HT-29 [15]
  Activity: Dose-dependent effect
Insulin receptor
  Activity: 100%
HT-29 [16]
  Activity: Non-Toxic
[17]
  Kd: ≥ 5 µM
Angiopoietin-1 receptor
  Activity: 88%
SW-620 [18]
  Activity: Dose-dependent effect
SW-620 [19]
  Activity: Dose-dependent effect
[20]
  Kd: ≥ 5 µM
[21]
  Kd: ≥ 5 µM
[22]
  Kd: ≥ 5 µM
Focal adhesion kinase 1
  Kd: ≥ 5 µM
SW-620 [23]
  Activity: 76.7%
[24]
  Activity: 100%

Reference: ChEMBL document CHEMBL4229410, “Facile construction of fused benzimidazole-isoquinolinones that induce cell-cycle arrest and apoptosis in colorectal cancer cells” (Bioorg Med Chem, 2018)
